We go through 17 compounds from ChEMBL document CHEMBL2016500, “Discovery and evaluation of spirocyclic derivatives as antagonists of the neuropeptide Y5 receptor” (Bioorg Med Chem Lett, 2012).

Usually Ki stands for a dissociation constant, usually derived from enzyme kinetics or from competition with a known ligand. One may read the half-life as the time needed for the level to fall by half in the phase considered. Usually bioavailability stands for dose-corrected exposure relative to a reference, in per cent.

Data set [1] concerns Liver microsomes. In words: Intrinsic clearance in human liver microsomes. It is filed as ADME, Microsome. An outline of the steps:
(§1)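 Metabolic stability in human or rat liver microsome preparations. Total intrinsic clearance scaled from in vitro microsomal half-life, given in […].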
On the technique in general: Microsomes from liver hold many membrane-bound enzymes, among them those of drug oxidation.

For data set [2], the system named is Liver microsomes. The data set can be described thus: Intrinsic clearance in rat liver microsomes. It is filed as ADME, Microsome. Put shortly:
as §1

The target of data set [3] is T1, Neuropeptide Y receptor type 5 (Homo sapiens, UniProt Q15761).
T1 sequence (Q15761 whole entry): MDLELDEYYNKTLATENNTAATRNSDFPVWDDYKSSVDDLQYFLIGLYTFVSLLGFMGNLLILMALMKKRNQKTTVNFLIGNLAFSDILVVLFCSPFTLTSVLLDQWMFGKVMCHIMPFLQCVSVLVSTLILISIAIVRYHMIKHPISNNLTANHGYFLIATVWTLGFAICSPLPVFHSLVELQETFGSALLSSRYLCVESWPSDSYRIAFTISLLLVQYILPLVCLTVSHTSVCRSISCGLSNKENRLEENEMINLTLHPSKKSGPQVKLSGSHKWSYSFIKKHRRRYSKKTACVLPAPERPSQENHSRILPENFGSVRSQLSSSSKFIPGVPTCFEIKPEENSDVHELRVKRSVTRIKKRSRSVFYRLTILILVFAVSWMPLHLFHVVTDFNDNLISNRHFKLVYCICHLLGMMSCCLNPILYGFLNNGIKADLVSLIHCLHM
In words: Displacement of [125I]PPY from human recombinant NPYY5 receptor expressed in insect Sf9 membranes. The format is cell membranes. In general terms: Displacement assays read how much labelled ligand stays bound in the presence of the test substance.

Data set [4] deals with T2, Neuropeptide Y receptor type 1 (Homo sapiens, UniProt P25929).
T2 sequence (P25929 whole entry): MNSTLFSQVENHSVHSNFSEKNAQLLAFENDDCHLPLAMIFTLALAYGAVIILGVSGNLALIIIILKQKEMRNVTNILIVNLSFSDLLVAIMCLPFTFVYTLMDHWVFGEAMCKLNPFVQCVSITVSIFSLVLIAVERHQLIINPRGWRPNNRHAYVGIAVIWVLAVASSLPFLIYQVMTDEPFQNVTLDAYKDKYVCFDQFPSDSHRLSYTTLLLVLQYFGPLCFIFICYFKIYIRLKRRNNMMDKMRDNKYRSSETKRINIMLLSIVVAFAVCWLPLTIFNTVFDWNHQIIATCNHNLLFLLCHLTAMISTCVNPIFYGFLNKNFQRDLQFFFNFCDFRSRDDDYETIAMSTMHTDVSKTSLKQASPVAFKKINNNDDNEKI
In words: Binding affinity to human NPYY1.

The subject of the next data set is Plasma. In words: Unbound fraction in diet-induced obese rat plasma at 5 mg/kg bid. The format is ADME, organism-based. The settings on record: in vivo. More on the design: dose 5 mg/kg. An outline of the steps: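 Diet-induced obese rats given 5 mg/kg bid. Unbound drug concentrations measured in plasma and brain.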
Data set [5] can be described thus: Half life in rat. The note with it: in vivo. The format is ADME, organism-based.
Another data set has as its system Brain. In words: Unbound concentration in diet-induced obese rat brain at 5 mg/kg bid. The note with it: in vivo.
In data set [6] the test system is Rattus norvegicus. In words: Antiobesity activity in diet-induced obese rat assessed as decrease body weight at 5 mg/kg bid. It is filed as functional, organism-based. More on the design: dose 5 mg/kg. Put shortly:
(§2)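 Diet-induced obese rats dosed 5 mg/kg bid over a 4-day study. Food intake and body weight followed.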

Data set [7] relates to Rattus norvegicus. In words: Antiobesity activity in diet-induced obese rat assessed as decrease in food intake at 5 mg/kg bid. It is filed as functional. More on the design: scale not given: the % may be the effect or the level left. An outline of the steps: as §2
Data set [8] can be described thus: Oral bioavailability in rat. It is filed as ADME, organism-based. The note with it: in vivo.
A short description of data set [9]: Ratio of unbound fraction in rat brain at 5 mg/kg bid to Ki for human recombinant NPYY5 receptor expressed in insect Sf9 membranes. The format is ADME, organism-based, Membrane. Also on record: dose 5 mg/kg. The settings on record: in vivo. Put shortly:
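Unbound drug concentrations were measured in plasma and brain of diet-induced obese rats dosed at 5 mg/kg bid. The ratio is unbound brain concentration divided by Ki.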

Data set [10] can be described thus: Ratio of unbound fraction in plasma to brain in rat. It is filed as ADME, cell-free. An outline of the steps:
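Unbound fraction measured separately in rat plasma and in rat brain; the value is expressed as fu,plasma/fu,brain.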

Molecules are shown by their SMILES. Calls of active or inactive are those of the source.

Regarding `CN(C(=O)Nc1ccn(-c2ccccc2F)n1)[C@H]1CC[C@]2(CC1)OC(=O)c1ccccc12`, the CLint in the data set with Liver microsomes [1] is 24 mL/min/kg; in the data set with Liver microsomes [2] it was 165 mL/min/kg. In data set [3], the Ki was 0.7 nM.

Take `CC(C)(C)S(=O)(=O)N[C@H]1CC[C@H](C(=O)Nc2ccc(C(F)(F)F)cn2)CC1`: in data set [3], the Ki came to 5 nM.

On to `CN(C(=O)Nc1cnc(-c2ccccc2)cn1)[C@H]1CC[C@@]2(CC1)Cc1ccccc1C(=O)O2`, for which the CLint was 59 mL/min/kg with Liver microsomes [1] and 333 mL/min/kg in the data set on Liver microsomes [2]. Moreover, the Ki in [3] turned out to be 4.6 nM.

`O=C1O[C@]2(CC[C@@H](N(CC(F)(F)F)C(=O)Nc3cnc(-c4ccccc4)cn3)CC2)Cc2ccccc21`: the CLint with Liver microsomes [1] was < 7 mL/min/kg. Moreover, in [3], the inhibition constant Ki came out at 2330 nM.

Regarding `CCN(C(=O)Nc1cnc(-c2ccccc2)cn1)[C@H]1CC[C@@]2(CC1)Cc1ccccc1C(=O)O2`, the Ki in [3] was determined as 11 nM.

`CN(C(=O)Nc1cnc(-c2ccccc2)cn1)[C@H]1CC[C@@]2(CC1)Cc1cnccc1C(=O)O2`: the CLint in the data set with Liver microsomes [1] is < 26 mL/min/kg; with Liver microsomes [2] it was 86 mL/min/kg. Besides, in data set [3], the Ki turned out to be 82 nM.

In the case of `CN(C(=O)Nc1cnc(-c2ccccc2)cn1)[C@H]1CC[C@@]2(CC1)OC(=O)c1ccncc12`, the CLint in the data set with Liver microsomes [1] is < 7 mL/min/kg; in the data set on Liver microsomes [2] it was 12 mL/min/kg. Besides, the Ki in data set [3] came out at 0.9 nM.

Regarding `CN(C(=O)Nc1ccn(-c2ccccc2F)n1)[C@H]1CC[C@]2(CC1)COc1ccccc12`, the CLint in the data set with Liver microsomes [1] is 68 mL/min/kg; with Liver microsomes [2], > 1120 mL/min/kg. Moreover, the Ki in data set [3] came to 8 nM.

Regarding `CN(C(=O)Nc1ccn(-c2ccccc2F)n1)[C@H]1CC[C@@]2(CC1)OC(=O)c1ccccc12`, in data set [3], the Ki was determined as 22 nM.

As to `CN(C(=O)Nc1ccn(-c2ccccc2F)n1)[C@H]1CC[C@@]2(CC1)Cc1ccccc1C(=O)O2`, the CLint in the data set on Liver microsomes [1] is 28 mL/min/kg; in the data set on Liver microsomes [2] it was 290 mL/min/kg. The Ki in [3] was 2.4 nM.

Consider `CN(C(=O)Nc1ccn(-c2ccccc2F)n1)[C@H]1CC[C@]2(CC1)OCc1ccccc12`, for which the CLint is 67 mL/min/kg in the data set on Liver microsomes [1] and > 1120 mL/min/kg in the data set with Liver microsomes [2]. In data set [3], the Ki amounted to 10 nM.

`CN(C(=O)Nc1ccn(-c2ccccc2F)n1)[C@H]1CC[C@]2(CC1)OC(=O)c1ccncc12`: the CLint in the data set on Liver microsomes [1] is < 7 mL/min/kg; with Liver microsomes [2] it was 28 mL/min/kg. The Ki in data set [3] was 0.8 nM.

Take `CN(C(=O)Nc1cnc(-c2ccccc2)cn1)[C@H]1CC[C@]2(CC1)OC(=O)c1ccncc12`: the results for the Ki in data set [4] and in data set [3] were > 10000 nM and 1 nM, respectively. Besides, in the data set on Plasma, the “Cp(f)” value is recorded as 67 nM. Also, the half-life in data set [5] is 2 h. Besides, the CLint with Liver microsomes [1] is < 6 mL/min/kg; in the data set on Liver microsomes [2] it was < 25 mL/min/kg. For the same compound, the Concentration in the data set with Brain is 27 nM. Besides, the result in the data set with Rattus norvegicus [6] was inactive. Besides, in the data set with Rattus norvegicus [7], the Activity was <10%. Also, the bioavailability in data set [8] came out at 80%. The Ratio in data set [9] was 25; in [10], 3.3.

As to `CN(C(=O)Nc1ccn(-c2ccccc2F)n1)[C@H]1CC[C@@]2(CC1)Cc1cnccc1C(=O)O2`, in [3], the Ki came out at 188 nM.

As for `O=C1O[C@]2(CC[C@H](C(=O)Nc3ccn(-c4ccccc4F)n3)CC2)c2cnccc21`, the outcome in the data set on Rattus norvegicus [6] was Active.

In the case of `O=C(Nc1ccn(-c2ccccc2F)n1)NC1CCC2(CC1)OC(=O)c1ccncc12` (mixture of isomers), in data set [3], the Ki was determined as 849 nM.

Turning to `O=C(CC1CCC2(CC1)Cc1ccccc1C(=O)O2)Nc1cnc(-c2ccccc2)cn1` (mixture of isomers), the Ki in data set [3] was 301 nM.
